Calls of active or inactive are those of the source. No cut-off for these calls is given here.
What was measured:
[1] = test system: A-375; experiment: Induction of apoptosis in human A-375 cells overexpressing […] assessed as live cells by Annexin V-FITC/PI staining based flow cytometry (Rvb-95.1%); assay type: functional; conditions: dose 2 µM
[2] = test system: A-375; experiment: Antitumor activity against human A-375 cells xenografted in nude mouse assessed as tumor growth inhibition at 5 mg/kg, ip administered every other day for 10 days measured post-last dose by caliper method; assay type: functional, organism-based; conditions: time 10.0 day
In short: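 Male nude mice, 6 weeks old, were given A375 cells (2X 106) subcutaneously. After one week, animals with palpable xenografts were randomised into two groups: DMSO vehicle, or compound at 5 mg/kg i.p. every other day for 10 days. Tumour volume was measured, and body weight was monitored.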

[3] = biological target: T1, Histone-lysine N-methyltransferase EHMT2 (Homo sapiens) (UniProt Q96KQ7); experiment: Inhibition of G9a in human M14 cells overexpressing NICD assessed as reduction in AKT phosphorylation at 2 uM by Western blot analysis; assay type: cell-based
T1 sequence (whole entry): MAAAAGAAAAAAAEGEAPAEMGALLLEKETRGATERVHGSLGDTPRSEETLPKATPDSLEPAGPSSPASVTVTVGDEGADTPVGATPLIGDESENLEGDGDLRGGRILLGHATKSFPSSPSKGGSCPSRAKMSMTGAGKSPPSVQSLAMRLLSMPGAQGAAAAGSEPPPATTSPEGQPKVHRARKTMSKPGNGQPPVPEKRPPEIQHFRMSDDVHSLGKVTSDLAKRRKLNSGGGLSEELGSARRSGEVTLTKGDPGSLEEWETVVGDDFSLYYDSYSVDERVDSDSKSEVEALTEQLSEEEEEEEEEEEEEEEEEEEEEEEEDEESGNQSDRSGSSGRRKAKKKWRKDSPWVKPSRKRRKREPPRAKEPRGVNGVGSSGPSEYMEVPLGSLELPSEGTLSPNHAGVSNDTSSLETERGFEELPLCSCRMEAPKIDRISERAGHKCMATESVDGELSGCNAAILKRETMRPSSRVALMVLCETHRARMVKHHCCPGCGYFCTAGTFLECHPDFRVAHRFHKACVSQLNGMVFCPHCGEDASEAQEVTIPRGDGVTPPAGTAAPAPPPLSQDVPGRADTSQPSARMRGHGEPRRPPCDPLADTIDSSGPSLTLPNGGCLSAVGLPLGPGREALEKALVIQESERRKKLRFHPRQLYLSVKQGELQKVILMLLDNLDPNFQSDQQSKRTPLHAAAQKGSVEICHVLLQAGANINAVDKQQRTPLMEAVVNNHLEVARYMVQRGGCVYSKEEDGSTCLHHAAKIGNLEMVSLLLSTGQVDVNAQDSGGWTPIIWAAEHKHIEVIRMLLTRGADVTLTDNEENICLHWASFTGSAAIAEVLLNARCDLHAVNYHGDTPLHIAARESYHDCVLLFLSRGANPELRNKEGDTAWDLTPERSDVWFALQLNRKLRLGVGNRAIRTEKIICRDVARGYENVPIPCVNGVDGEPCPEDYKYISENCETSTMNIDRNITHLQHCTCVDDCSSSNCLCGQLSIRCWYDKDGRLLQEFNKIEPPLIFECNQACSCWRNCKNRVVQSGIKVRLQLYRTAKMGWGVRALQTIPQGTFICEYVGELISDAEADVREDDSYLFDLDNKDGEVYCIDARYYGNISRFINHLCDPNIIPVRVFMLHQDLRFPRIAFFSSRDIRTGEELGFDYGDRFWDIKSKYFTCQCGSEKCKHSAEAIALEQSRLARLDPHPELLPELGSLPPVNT

[4] = biological target: T1, Histone-lysine N-methyltransferase EHMT2 (Homo sapiens); experiment: Inhibition of G9a in human A-375 cells overexpressing NICD assessed as reduction in AKT phosphorylation at 2 uM by Western blot analysis; assay type: cell-based
[5] = test system: M14; experiment: Induction of apoptosis in human M14 cells assessed as increase in cleaved Caspase-3 expression at 2 uM by Western blot analysis; assay type: functional, cell-based
[6] = test system: A-375; experiment: Induction of apoptosis in human A-375 cells overexpressing NICD assessed as reduction in Bcl-2 expression at 2 uM by Western blot analysis; assay type: functional, cell-based
[7] = test system: M14; experiment: Induction of apoptosis in human M14 cells overexpressing NICD assessed as reduction in Bcl-2 expression at 2 uM by Western blot analysis; assay type: functional, cell-based
[8] = biological target: T1, Histone-lysine N-methyltransferase EHMT2 (Homo sapiens); experiment: Inhibition of G9a in human A-375 cells assessed as decrease in H3K9me2 expression at 2 uM by Western blot analysis; assay type: cell-based
[9] = test system: M14; experiment: Antiinvasive activity against human M14 cells at 2 uM by transwell assay; assay type: functional, cell-based
In short: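 Transwell assay in M14 or A375 cells cultured in high-glucose DMEM with 10% FBS and penicillin/streptomycin; NICD overexpression plasmid transfected with Lipofectamine 2000. Invasion inserts coated with Matrigel diluted 1:6 in serum-free 1640 medium and set at 37 °C for 4 h; migration inserts uncoated, 5000 cells seeded. Control cells received DMSO. Migrated or invaded cells counted.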

[10] = test system: M14; experiment: Induction of apoptosis in human M14 cells assessed as necrotic cells at 2 uM by Annexin V-FITC/PI staining based flow cytometry (reference value: 1.34%); assay type: functional
[11] = biological target: T1, Histone-lysine N-methyltransferase EHMT2 (Homo sapiens); experiment: Inhibition of G9a in human A-375 cells assessed as reduction in AKT phosphorylation at 2 uM by Western blot analysis; assay type: cell-based
[12] = biological target: T1, Histone-lysine N-methyltransferase EHMT2 (Homo sapiens); experiment: Inhibition of G9a in human M14 cells assessed as reduction in AKT phosphorylation at 2 uM by Western blot analysis; assay type: cell-based
[13] = test system: A-375; experiment: Induction of apoptosis in human A-375 cells assessed as reduction in Bcl-2 expression at 2 uM by Western blot analysis; assay type: functional, cell-based
[14] = test system: A-375; experiment: Induction of apoptosis in human A-375 cells overexpressing […] assessed as necrotic cells by Annexin V-FITC/PI staining based flow cytometry (Rvb-1.34%); assay type: functional; conditions: dose 2 µM
[15] = biological target: T1, Histone-lysine N-methyltransferase EHMT2 (Homo sapiens); experiment: Inhibition of G9a in human M14 cells assessed as decrease in H3K9me2 expression at 2 uM by Western blot analysis; assay type: cell-based
[16] = test system: M14; experiment: Induction of apoptosis in human M14 cells overexpressing NCID assessed as early apoptotic cells by Annexin V-FITC/PI staining based flow cytometry (Rvb-0.43%); assay type: functional; conditions: dose 2 µM
[17] = test system: A-375; experiment: Induction of apoptosis in human A-375 cells assessed as late apoptotic cells at 2 uM by Annexin V-FITC/PI staining based flow cytometry (reference value: 3.10%); assay type: functional
[18] = test system: A-375; experiment: Induction of apoptosis in human A-375 cells assessed as early apoptotic cells at 2 uM by Annexin V-FITC/PI staining based flow cytometry (reference value: 0.43%); assay type: functional
[19] = test system: A-375; experiment: Cytotoxicity against human A-375 cells assessed as reduction in cell viability by CCK-8 assay; assay type: functional, cell-based
In short: (§1)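 CCK8 proliferation assay. M14 or A375 cells, NICD plasmid-transfected where stated, were seeded at about 1000 cells per well, with 0.1% DMSO-treated cells as control. CCK8 reagent was added every 24 h and incubated 90 min at 37 °C, then OD read at 450 nm to build a proliferation curve. IC50 came from a dose-dependent viability series in A375.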

[20] = test system: M14; experiment: Induction of apoptosis in human M14 cells assessed as live cells at 2 uM by Annexin V-FITC/PI staining based flow cytometry (reference value: 95.1%); assay type: functional
[21] = test system: A-375; experiment: Induction of apoptosis in human A-375 cells overexpressing […] assessed as early apoptotic cells by Annexin V-FITC/PI staining based flow cytometry (Rvb-0.43%); assay type: functional; conditions: dose 2 µM
[22] = test system: M14; experiment: Induction of apoptosis in human M14 cells overexpressing NICD assessed as increase in cleaved Caspase-3 expression at 2 uM by Western blot analysis; assay type: functional, cell-based
[23] = test system: A-375; experiment: Antiproliferative activity against human A-375 cells assessed as reduction in cell proliferation at 2 uM by CCK-8 assay; assay type: functional, cell-based; in short: as §1
[24] = biological target: T1, Histone-lysine N-methyltransferase EHMT2 (Homo sapiens); experiment: Inhibition of G9a in human M14 cells assessed as decrease in Hes1 expression at 2 uM by Western blot analysis; assay type: cell-based

**Q.** What does the source list for `COc1cc2c(NC3CCN(C(C)C)CC3)nc(N3CCC(F)(F)CC3)nc2cc1OCCCN1CCCC1`?
**A.** Activity [1]: 94.9%; TGI [2]: Active; inhibition [3]: inactive; inhibition [4]: inactive; Activity [5]: Active; Activity [6]: inactive; Activity [7]: inactive; inhibition [8]: Active; Activity [9]: Active; Activity [10]: 0.27%; inhibition [11]: Active; inhibition [12]: Active; Activity [13]: Active; Activity [14]: 0.76%; inhibition [15]: Active; Activity [16]: 0.75%; Activity [17]: 5.17%; Activity [18]: 4.8%; Activity [19]: Dose-Dependent Effect; IC50 [19]: 3.06 µM; Activity [20]: 89.8%; Activity [21]: 0.75%; Activity [22]: inactive; Activity [23]: Active; inhibition [24]: Active
